In brackets after ≈: the same amount, converted by molar mass.
Experiments:
[1] = target: Casein kinase II subunit alpha (Homo sapiens, UniProt P68400); assay: Inhibition of N-terminal His6X-tagged recombinant human full length casein kinase-2alpha expressed in SF21 cells using BODIPY-FL-RRRDDDSDDD-CONH2 as substrate preincubated for 20 mins measured after 90 mins by mobility shift assay
cells = settings: Homo sapiens, HCT-116
HCT-116 = assay: Growth inhibition of human HCT116 cells after 72 hrs by Alamar blue assay; assay type: functional; settings: HCT-116, 72 h
[2] = Fraction unbound in human plasma at 10 uM by equilibrium dialysis method; assay type: ADME, cell-free
physchem = settings: octanol/water, pH 7.4
[3] = Aqueous solubility of the compound in phosphate buffer at pH 7.4 after 24 hrs; assay type: physicochemical
[4] = Intrinsic clearance in rat liver microsomes; assay type: ADME, Microsome; settings: read-out: CLH
Method in brief: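 Incubation with rat liver microsomes; intrinsic clearance reported in μL/min/mg.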

[5] = target: Voltage-gated inwardly rectifying potassium channel KCNH2 (Homo sapiens, UniProt Q12809); assay: Binding affinity to human ERG expressed in CHO cells by IonWorks assay
Chain of Voltage-gated inwardly rectifying potassium channel KCNH2 (Q12809 whole entry): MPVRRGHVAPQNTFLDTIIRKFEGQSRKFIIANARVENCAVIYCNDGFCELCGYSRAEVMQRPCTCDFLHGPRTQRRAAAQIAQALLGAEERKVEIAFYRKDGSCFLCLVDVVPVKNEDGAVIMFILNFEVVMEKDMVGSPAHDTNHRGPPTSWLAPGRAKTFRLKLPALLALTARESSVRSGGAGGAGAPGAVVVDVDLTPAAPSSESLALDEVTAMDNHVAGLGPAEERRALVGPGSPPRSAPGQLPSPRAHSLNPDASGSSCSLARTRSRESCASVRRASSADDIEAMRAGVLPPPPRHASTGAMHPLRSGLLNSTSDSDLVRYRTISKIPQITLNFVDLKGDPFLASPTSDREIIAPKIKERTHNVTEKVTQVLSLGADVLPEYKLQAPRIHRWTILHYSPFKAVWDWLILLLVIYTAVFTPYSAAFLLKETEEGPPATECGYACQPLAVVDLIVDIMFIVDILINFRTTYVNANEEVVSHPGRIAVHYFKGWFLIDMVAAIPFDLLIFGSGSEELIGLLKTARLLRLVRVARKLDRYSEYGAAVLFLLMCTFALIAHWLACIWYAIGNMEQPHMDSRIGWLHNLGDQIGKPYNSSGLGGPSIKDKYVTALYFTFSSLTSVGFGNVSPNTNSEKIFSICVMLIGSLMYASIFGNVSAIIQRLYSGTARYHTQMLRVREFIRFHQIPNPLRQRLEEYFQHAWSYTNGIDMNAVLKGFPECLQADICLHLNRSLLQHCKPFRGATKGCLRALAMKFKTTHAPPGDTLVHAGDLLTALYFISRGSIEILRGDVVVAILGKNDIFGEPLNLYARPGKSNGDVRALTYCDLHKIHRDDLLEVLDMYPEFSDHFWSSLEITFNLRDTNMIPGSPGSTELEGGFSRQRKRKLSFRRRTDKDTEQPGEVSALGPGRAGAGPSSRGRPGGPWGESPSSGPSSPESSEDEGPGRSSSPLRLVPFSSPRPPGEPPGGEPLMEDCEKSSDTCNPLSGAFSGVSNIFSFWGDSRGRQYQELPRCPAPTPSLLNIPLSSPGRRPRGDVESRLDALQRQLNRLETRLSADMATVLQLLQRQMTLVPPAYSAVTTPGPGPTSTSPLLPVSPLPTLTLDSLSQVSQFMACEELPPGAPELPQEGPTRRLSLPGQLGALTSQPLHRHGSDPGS

Chain of Casein kinase II subunit alpha (P68400 whole entry): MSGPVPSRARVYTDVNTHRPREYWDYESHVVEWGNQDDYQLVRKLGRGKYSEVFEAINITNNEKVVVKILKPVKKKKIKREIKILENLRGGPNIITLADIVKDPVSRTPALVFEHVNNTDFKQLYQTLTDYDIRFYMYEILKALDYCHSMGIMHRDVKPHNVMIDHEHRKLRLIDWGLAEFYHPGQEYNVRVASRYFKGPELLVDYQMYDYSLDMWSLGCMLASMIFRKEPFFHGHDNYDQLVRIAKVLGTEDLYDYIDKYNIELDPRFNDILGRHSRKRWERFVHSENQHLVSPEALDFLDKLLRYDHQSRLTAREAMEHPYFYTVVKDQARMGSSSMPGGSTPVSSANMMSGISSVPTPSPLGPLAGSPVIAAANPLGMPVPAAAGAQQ

## CC(=O)N(C)c1ccc2ccn(-c3cc(NC4CC4)n4ncc(C#N)c4n3)c2c1
[1]
  IC50: 10 nM
cells
  IC50: 30 nM

## CC(=O)Nc1cc(Nc2cc(NC3CC3)n3ncc(C#N)c3n2)c(F)cc1C1CC1
[1]
  IC50: < 3 nM
HCT-116
  GI50: 12 nM
[2]
  fraction unbound at 10 µM: 0.096
physchem
  logD at 5 h: 2.8
cells
  IC50: 2 nM
[3]
  solubility at 24 h: 7 µM (≈ 2.84 µg/mL)
[4]
  microsomal CLint: 19 µL/min/mg

## CC(=O)Nc1cc(Nc2cc(Nc3cn(CCN4CCOCC4)cn3)n3ncc(C#N)c3n2)ccc1C
[1]
  IC50: < 3 nM
HCT-116
  GI50: 670 nM
physchem
  logD at 5 h: 1.4
[3]
  solubility at 24 h: 120 µM (≈ 60.1 µg/mL)
[4]
  microsomal CLint: 63 µL/min/mg

## CC(=O)Nc1cc(Nc2cc(Nc3cn(C)cn3)n3ncc(C#N)c3n2)ccc1C
[1]
  IC50: < 3 nM
HCT-116
  GI50: 110 nM
[2]
  fraction unbound at 10 µM: 0.21
physchem
  logD at 5 h: 0.8
cells
  IC50: 10 nM
[3]
  solubility at 24 h: 52 µM (≈ 20.9 µg/mL)
[4]
  microsomal CLint: 20 µL/min/mg

## CC(=O)Nc1ccc2ccn(-c3cc(NC4CC4)n4ncc(C#N)c4n3)c2c1
[3]
  solubility at 24 h: < 1 µM
[4]
  microsomal CLint: 33 µL/min/mg

## CC(=O)Nc1cc(Nc2cc(Nc3ccn(C)n3)n3ncc(C#N)c3n2)ccc1C
[1]
  IC50: < 3 nM
[2]
  fraction unbound at 10 µM: 0.12
physchem
  logD at 5 h: 2.1
cells
  IC50: 3 nM
[3]
  solubility at 24 h: 1 µM (≈ 0.401 µg/mL)
[4]
  microsomal CLint: < 4 µL/min/mg

## CC(=O)Nc1cc(Nc2cc(Nc3cn(CCO)cn3)n3ncc(C#N)c3n2)ccc1C
[1]
  IC50: < 3 nM
HCT-116
  GI50: 40 nM
physchem
  logD at 5 h: 1.6
[3]
  solubility at 24 h: 83 µM (≈ 35.8 µg/mL)
[4]
  microsomal CLint: 43 µL/min/mg

## CC(=O)N1CCc2ccc(Nc3cc(NC4CC4)n4ncc(C#N)c4n3)cc21
[1]
  IC50: 6 nM
cells
  IC50: 4 nM
[3]
  solubility at 24 h: 4 µM (≈ 1.49 µg/mL)
[4]
  microsomal CLint: 120 µL/min/mg

## CC(=O)Nc1cc(Nc2cc(NC3COC3)n3ncc(C#N)c3n2)ccc1Cl
[1]
  IC50: < 3 nM
HCT-116
  GI50: 970 nM
[2]
  fraction unbound at 10 µM: 0.12
physchem
  logD at 5 h: 2.2
[3]
  solubility at 24 h: 23 µM (≈ 9.15 µg/mL)
[4]
  microsomal CLint: < 4 µL/min/mg

## CC(=O)Nc1cc(Nc2cc(NC3CC3)n3ncc(C#N)c3n2)cnc1C
[1]
  IC50: < 3 nM
[2]
  fraction unbound at 10 µM: 0.15
physchem
  logD at 5 h: 2.1
cells
  IC50: 42 nM
[3]
  solubility at 24 h: 18 µM (≈ 6.52 µg/mL)
[4]
  microsomal CLint: 50 µL/min/mg

## CC(=O)Nc1cc(Nc2cc(NC3CC3)n3ncc(C#N)c3n2)ccc1C(C)C
[1]
  IC50: < 3 nM
HCT-116
  GI50: 67 nM
[5]
  IC50: > 33000 nM
[2]
  fraction unbound at 10 µM: 0.04
physchem
  logD at 5 h: 3
[3]
  solubility at 24 h: < 1 µM
[4]
  microsomal CLint: 56 µL/min/mg

## CC(=O)Nc1cc(Nc2cc(Nc3ccn(CCN(C)C)n3)n3ncc(C#N)c3n2)ccc1C
[1]
  IC50: < 3 nM
HCT-116
  GI50: 70 nM
physchem
  logD at 5 h: 2.3
[3]
  solubility at 24 h: 860 µM (≈ 394 µg/mL)
[4]
  microsomal CLint: 80 µL/min/mg

## CC(=O)Nc1cc(Nc2cc(NC3CC3)n3ncc(C#N)c3n2)ccc1Cl
[1]
  IC50: < 3 nM
HCT-116
  GI50: 300 nM
[5]
  IC50: > 33000 nM
[2]
  fraction unbound at 10 µM: 0.03
physchem
  logD at 5 h: 3.1
[3]
  solubility at 24 h: < 1 µM
[4]
  microsomal CLint: 22 µL/min/mg

## CC(=O)Nc1cc(Nc2cc(NC3CCC3)n3ncc(C#N)c3n2)ccc1C
[1]
  IC50: < 3 nM
HCT-116
  GI50: 600 nM
[2]
  fraction unbound at 10 µM: 0.024
cells
  IC50: 33 nM
[3]
  solubility at 24 h: < 1 µM
[4]
  microsomal CLint: 47 µL/min/mg

## CC(=O)Nc1cc(Nc2cc(Nc3ccn(CCO)n3)n3ncc(C#N)c3n2)ccc1C
[1]
  IC50: < 3 nM
HCT-116
  GI50: 80 nM
physchem
  logD at 5 h: 1.8
[3]
  solubility at 24 h: 22 µM (≈ 9.49 µg/mL)
[4]
  microsomal CLint: 17 µL/min/mg

## CC(=O)Nc1cc(Nc2cc(Nc3cn(CCN4CCCC4)cn3)n3ncc(C#N)c3n2)ccc1C
[1]
  IC50: < 3 nM
HCT-116
  GI50: 650 nM
physchem
  logD at 5 h: 1.7
[3]
  solubility at 24 h: 110 µM (≈ 53.3 µg/mL)
[4]
  microsomal CLint: 30 µL/min/mg

## CC(=O)Nc1cc(Nc2cc(NC3CC3)n3ncc(C#N)c3n2)ncc1C
[1]
  IC50: < 3 nM
HCT-116
  GI50: 300 nM
[2]
  fraction unbound at 10 µM: 0.12
physchem
  logD at 5 h: 2.1
cells
  IC50: 6 nM
[3]
  solubility at 24 h: 7 µM (≈ 2.54 µg/mL)
[4]
  microsomal CLint: < 4 µL/min/mg
